Bioassay records deposited in PubChem BioAssay by several laboratories.
m5-HT2A agonist = mouse HTR2A agonism via beta-arrestin recruitment; activation, % at 7.6 µM; CHO-K1 mHTR2A beta-arrestin complementation, luminescence; percent of 30 µM serotonin response; 0.66% of 360,000 active; AID 624169; P35363;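 active = activation above a run cutoff, the mean activation of all tested compounds plus 3 SD, cut at about 14% in these data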;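 note: 0% = plate median of compound wells and 100% = 30 µM serotonin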
APJ antagonist = blocks the human apelin receptor APJ. P35414. CHO-K1 APJ beta-arrestin complementation, luminescence. inhibition, % at 20 µM. 0.32% of 330,000 active;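 active = inhibition above about 40% at 20 µM, limit read from the data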;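 note: cells challenged with 10 nM apelin-13 agonist together with compound; plate controls were apelin-13 plus DMSO wells for no effect and DMSO wells lacking apelin-13 for full effect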
APJ ag = APJ receptor agonism; CHO-K1 APJ PathHunter beta-arrestin, luminescence; 0% DMSO wells, 100% apelin; activation, % at 20 µM; P35414; 0.11% of 330,000 active;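 active = activation more than six SD over the plate average, tested at 20 µM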;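 note: 0% = DMSO alone and 100% = apelin-13 at 10 nM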
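Material: engineered CHO-K1 APJ arrestin reporter cells; amount: 1000 CHO-K1 reporter cells seeded per well; incubation: compound stimulation 90 min at 25 °C, detection 60 min; signal: luminescent beta-gal fragment complementation, chemiluminescent substrate; read-out basis: APJ agonist activity; controls: DMSO-only wells as negative, 10 nM Apelin-13 as positive control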
EBI2 block = EBI2 (human) antagonism; inhibition, % at 5 µM; EBI2 beta-arrestin recruitment, luminescence, 7a,25-OHC stimulated; AID 651636; 0.81% of 360,000 active; P32249; in the data active = inhibition above about 38%;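 note: enzyme fragment complementation signal reports receptor beta-arrestin coupling in cells; 0% = agonist plus DMSO wells and 100% = wells without agonist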
CCR6 antagonist = antagonists of human CCR6 receptor. CHO-K1 CCR6 PathHunter beta-arrestin, luminescence, CCL20-stimulated. 0.49% of 340,000 active. P51684. inhibition, % at 20 µM;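 active = compounds whose inhibition of the agonist-driven luminescence signal at 20 µM reaches about 50%, limit read from the data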;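 note: cells stimulated with CCL20 at 14 nM final; plate controls were DMSO with CCL20 for no effect and DMSO without agonist for full effect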
Target sequence (P51684 whole entry, looked up): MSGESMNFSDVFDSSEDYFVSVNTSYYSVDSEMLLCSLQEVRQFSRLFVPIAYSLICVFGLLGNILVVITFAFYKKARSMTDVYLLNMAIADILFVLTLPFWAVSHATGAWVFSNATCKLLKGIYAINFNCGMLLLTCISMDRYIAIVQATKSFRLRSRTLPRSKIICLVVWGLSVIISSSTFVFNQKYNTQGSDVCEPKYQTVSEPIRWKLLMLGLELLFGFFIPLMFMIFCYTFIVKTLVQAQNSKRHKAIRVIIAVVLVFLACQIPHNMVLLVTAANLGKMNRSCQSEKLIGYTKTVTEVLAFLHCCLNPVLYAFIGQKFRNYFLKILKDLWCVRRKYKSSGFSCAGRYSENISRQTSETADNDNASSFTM
CXCR6 block = blocks human CXCR6 beta-arrestin recruitment; CHO-K1 PathHunter CXCR6 beta-arrestin, luminescence; inhibition, % at 20 µM; 0.36% of 360,000 active; in the data active = inhibition above about 34%, passing the limit was not always enough;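 note: antagonist mode with CXCL16 agonist at 10 nM final; 0% = 10 nM CXCL16 with DMSO and 100% = unstimulated wells without agonist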
EBI2 conf = EBI2 (human) antagonism, single concentration confirmation | shares compounds with EBI2 block | EBI2 beta-arrestin luminescence, 7a,25-OHC antagonism | inhibition, % at 5 µM | 29% of 2,400 active;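 active = inhibition of at least 50%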
EBI2 ag = EBI2 agonism counter-screen; AID 652000; activation, % at 5 µM; 2,400 tested, under 10 active; shares compounds with EBI2 block; EBI2-expressing cells, agonist mode, luminescence, 60 min; 0% vehicle, 100% 7α,25-dihydroxycholesterol control;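 active = activation of at least 50%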
bGal counter = inhibits E. coli beta-galactosidase, counter-screen for EBI2 antagonists; shares compounds with EBI2 block; purified beta-galactosidase, luminescent Galacton Star, 15 min; inhibition, % at 5 µM; 1% of 2,400 active;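 active = replicate-average signal at least 3 plate SD below neutral wells, shown as high inhibition, flagging enzyme-inhibiting false positives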;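 note: 0% = DMSO wells with enzyme and 100% = wells lacking enzyme; higher means stronger loss of beta-gal luminescence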
* = called active by the depositor; · = no result given; ! = a repeat was not active. A selection: hits, their analogues and other compounds. The true share with any hit is near 2.2%.

SMILES	m5-HT2A agonist	APJ antagonist	APJ ag	EBI2 block	CCR6 antagonist	CXCR6 block	EBI2 conf	EBI2 ag	bGal counter
COc1cccc(NC(=O)Nc2nnc([C@H]3C[C@H](O)[C@@H](CO)O3)s2)c1	2.0	·	·	-3.7	·	-6.3	·	·	·
Cc1cc(=O)[nH]c2nc3ccccc3n12	-4.7	·	·	3.7	·	-4.8	·	·	·
CCN(CC)C(=O)c1sc2[nH]c(=S)n(-c3ccccc3)c(=O)c2c1C	-3.5	13.7	-0.1	-2.3	9.2	-0.7	·	·	·
NC(Cc1ccc(F)cc1)c1csc(Nc2ccc(C(=O)c3ccccc3)cc2)n1 (stereo not given)	0.7	·	·	0.2	·	-22.0	·	·	·
CC(C)(C)c1ccc(C(=O)Nc2ccc(O)c3c(=O)cc(-c4cccc(Cl)c4)oc23)cc1	-5.8	5.7	-0.8	-2.7	12.4	10.9	·	·	·
COc1ccc(-c2nc(N)ncc2-c2ccccc2)c(O)c1	6.5	-12.5	-1.7	60.6*	1.8	2.0	6.4	-0.9	-9.4
CCOc1ccc(NC(=S)N(CCOC)C2CCN(C(C)C)CC2)cc1	-7.5	-20.1	-4.4	53.8*	-15.7	5.1	22.9	1.9	5.7
COc1ccc(-c2nnc3n2CCCCC3)cc1OC	-4.3	3.0	-0.5	0.0	5.0	14.3	·	·	·
C(=C\c1ccccc1)/CN1CCN(C(c2ccccc2)c2nnnn2Cc2ccccc2)CC1 (stereo not given)	-3.5	·	·	46.9*	·	4.9	36.8	-1.2	-18.0
Cc1cc(Cl)c2oc(C(=O)N3CCN(c4cnccn4)CC3)c(C)c2c1	4.3	·	·	53.6*	·	1.3	32.8	-1.1	-8.1
COc1ccc(-c2nc(N)ncc2-c2ccccc2OC)c(O)c1	1.0	1.0	-5.1	45.9*	11.4	-6.4	15.0	0.5	11.0
O=C(/C=C/c1ccc(Cl)cc1)NC1CC2CCC1C2 (stereo not given)	0.6	1.8	-2.2	62.7*	20.6	2.6	23.7	-0.5	-8.7
Cc1ccc2oc(C(=O)N3CCC(N4CCSCC4)CC3)c(C)c2c1	-6.3	3.9	-3.5	71.3*	2.3	-5.6	46.2	1.8	4.3
CC(C)OCCCNC(=O)c1c(N)n(/N=C/c2ccccn2)c2nc3ccccc3nc12	-0.6	0.4	-5.3	48.2*	-27.0	-0.7	20.8	0.2	-9.1
COc1ccccc1N1CCN(C(=O)c2ccoc2C)CC1	1.8	-8.7	-1.8	-6.9	-19.6	0.0	·	·	·
CCCCN(Cc1ccco1)C(=O)Cn1ncc2c(=O)oc3ccc(C)cc3c21	-0.2	-12.6	-0.2	86.1*	12.0	-5.4	49.0	1.5	2.7
COc1cccc(CNC(=O)[C@@H]2CCCN2C(=O)[C@H]2CCCCN2C(=O)OC(C)(C)C)c1	-1.5	·	·	-7.0	·	-2.0	·	·	·
COc1cc(S(=O)(=O)NC2CC(C)(C)NC(C)(C)C2)c(OC)cc1Cl	-0.3	4.0	-3.5	-31.4	-4.4	-0.2	·	·	·
OC(COc1ccc(Cl)cc1)CN1CCC(Cc2ccccc2)CC1 (stereo not given)	-20.0	9.3	-0.6	59.9*	14.7	-0.8	34.6	-1.5	-9.7
COCC(C)n1c(-c2ccc3c(c2)NC(=O)CO3)csc1=Nc1ccc(OC(F)F)cc1 (stereo not given)	3.2	7.1	-3.7	57.5*	61.9*!	25.6	58.4*!	0.0	1.0
COc1ccc(-n2c(O)c(/C=N/NS(=O)(=O)c3ccc(C)cc3)c3ccccc3c2=O)cc1OC	-0.7	-15.8	-0.1	-7.9	15.8	-4.2	·	·	·
O=C(c1ccc(-c2ccc([N+](=O)[O-])cc2)o1)N1CCCC(C(F)(F)F)C1 (stereo not given)	-7.5	-66.7	14.1	13.1	3.8	2.1	·	·	·
